The results in this text go back to ChEMBL document CHEMBL1165849, “New structures and bioactivity properties of jasplakinolide (jaspamide) analogues from marine sponges” (2010).

One assay concerns HeLa. Put plainly: Cytotoxicity against human HeLa cells at 80 nM after 34 hrs by microfilament disruption assay. Type of assay: functional, cell-based.
For another assay, the system named is HCT-116. Put plainly: Growth inhibition of human HCT116 cells by sulforhodamine B assay. The format is functional. A general note: The SRB assay estimates cell density from bound dye.
Another assay concerns MCF7. Kind of assay: Growth inhibition of human MCF7 cells by sulforhodamine B assay. Type of assay: functional.
In another assay the test system is HOP-62. Put plainly: Growth inhibition of human HOP62 cells by sulforhodamine B assay. The format is functional. A digest of the protocol:
(§1)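 Tested by NCI in the NCI-DTP 60 cell line panel screen; GI50 was derived, with TGI and LC50 from the same data.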

The next assay deals with HCT-15. Kind of assay: Growth inhibition of human HCT15 cells by sulforhodamine B assay. The format is functional. A digest of the protocol:
as §1

Another assay relates to SF-539. Kind of assay: Growth inhibition of human SF539 cells by sulforhodamine B assay. The format is functional. A digest of the protocol: as §1
The subject of a further assay is M14. Kind of assay: Growth inhibition of human M14 cells by sulforhodamine B assay. Type of assay: functional. The procedure, abridged: as §1
For the next assay, the system named is OVCAR-3. Put plainly: Growth inhibition of human OVCAR-3 cells by sulforhodamine B assay. Type of assay: functional. A digest of the protocol:
as §1

Another assay deals with 786-0. Put plainly: Growth inhibition of human 786-0 cells by sulforhodamine B assay. Type of assay: functional. A digest of the protocol:
as §1

Assay [1] is described as follows: Growth inhibition of human […] cells by sulforhodamine B assay. Type of assay: functional. A digest of the protocol:
as §1

Activity calls are given as the source filed them. The rule behind the calls is not given here.

Consider `C=C1C[C@H](C)C(=O)N[C@@H](C)C(=O)N(C)[C@H](Cc2c(Br)[nH]c3ccccc23)C(=O)N[C@@H](c2ccc(O)cc2)CC(=O)O[C@@H](C)C[C@@H](C)[C@H]1O`, for which, in the assay on HeLa, the outcome was inactive.
Same read-out and setting: as for `C/C1=C\[C@H](C)C[C@H](C)OC(=O)C[C@H](c2ccc(O)cc2)NC(=O)[C@@H](Cc2ncnc3ccccc23)N(C)C(=O)C(C)NC(=O)[C@@H](C)C1` (stereo partly specified), the entry is “inactive”.
In general, GI50 refers to the concentration that inhibits growth by half. A low value points to greater sensitivity of the cells. On to `C/C1=C\[C@H](C)C[C@H](C)OC(=O)C[C@H](c2ccc(O)cc2)NC(=O)[C@@H](C[C@]2(O)C(=O)Nc3ccccc32)N(C)C(=O)C(C)NC(=O)[C@@H](C)C1` (stereo partly specified) [JASPLAKINOLIDE S], for which the outcome in the assay on HeLa was inactive. Besides, the GI50 was found to be 810 nM with HCT-116 (Homo sapiens, HCT-116) and 2300 nM in the assay on MCF7 (Homo sapiens, MCF7).
For `C/C1=C\[C@H](C)C[C@H](C)OC(=O)C[C@H](c2ccc(O)cc2)NC(=O)[C@@H](Cc2c(Br)[nH]c3ccccc23)N(C)C(=O)[C@H](C)NC(=O)[C@@H](C)C1` [JASPAMIDE], the result with HeLa was Active. Besides, the GI50 with HOP-62 amounted to 150 nM; with HCT-116 (Homo sapiens, HCT-116), 100 nM; in the assay with HCT-15, 690 nM; with SF-539, 300 nM; with M14, 56 nM; in the assay on OVCAR-3, 40 nM. For the same compound, the concentration for 50% growth inhibition (GI50) amounted to 20 nM in the assay on 786-0 and 31 nM in assay [1].
Regarding `C=C1C[C@H](C)C(=O)N[C@@H](C)C(=O)N(C)[C@H](Cc2c(Br)[nH]c3ccccc23)C(=O)N[C@@H](c2ccc(O)cc2)CC(=O)O[C@@H](C)C[C@@H](C)C1=O` [JASPLAKINOLIDE B], the result in the assay with HeLa was inactive. Besides, the GI50 with HOP-62 is 140 nM; in the assay on HCT-116 (Homo sapiens, HCT-116), less than 1 nM; in the assay with HCT-15 it was 6600 nM; in the assay on SF-539, 64 nM; in the assay on M14, 53 nM; with OVCAR-3, 110 nM. Besides, the GI50 with 786-0 was 510 nM; in the assay on MCF7 (Homo sapiens, MCF7), 130 nM; in assay [1], 1.9 nM.
As to `COC1(C[C@@H]2C(=O)N[C@@H](c3ccc(O)cc3)CC(=O)O[C@@H](C)C[C@@H](C)/C=C(\C)C[C@H](C)C(=O)N[C@@H](C)C(=O)N2C)OC(=O)Nc2ccccc21` (stereo in doubt; 5), the result with HeLa was inactive.
On the same count and under the same terms, as for `COC1(C[C@@H]2C(=O)N[C@@H](c3ccc(O)cc3)CC(=O)O[C@@H](C)C[C@@H](C)/C=C(\C)C[C@H](C)C(=O)N[C@@H](C)C(=O)N2C)OC(=O)Nc2ccccc21` (stereo in doubt; 6), the entry is “inactive”.
Turning to `C=C1C[C@H](C)C(=O)N[C@@H](C)C(=O)N(C)[C@H](Cc2c(Br)[nH]c3ccccc23)C(=O)N[C@@H](c2ccc(O)cc2)CC(=O)O[C@@H](C)C[C@@H](C)[C@@H]1O`, the outcome in the assay with HeLa was inactive.
On to `C=C1C[C@H](C)C(=O)N[C@@H](C)C(=O)N(C)[C@H](CC2(OC)OC(=O)Nc3ccccc32)C(=O)N[C@@H](c2ccc(O)cc2)CC(=O)O[C@@H](C)C[C@@H](C)C1=O` (stereo partly specified), for which, in the assay with HeLa, the outcome was inactive.
For `COC1(C[C@@H]2C(=O)N[C@@H](c3ccc(O)cc3)CC(=O)O[C@@H](C)C[C@@H](C)/C=C(\C)C[C@H](C)C(=O)N[C@@H](C)C(=O)N2C)OC(=O)Nc2ccccc21` (stereo in doubt; 6) [JASPLAKINOLIDEP], the results for the GI50 in the assay on HCT-116 and with MCF7 were 380 nM and 2400 nM, respectively.
With `C/C1=C\[C@H](C)C[C@H](C)OC(=O)C[C@H](c2ccc(O)cc2)NC(=O)[C@@H](C[C@@]2(O)C(=O)Nc3ccccc32)N(C)C(=O)C(C)NC(=O)[C@@H](C)C1` (stereo partly specified), in the assay with HeLa, the result was inactive. Moreover, the GI50 in the assay with HCT-116 (Homo sapiens, HCT-116) was more than 10000 nM; in the assay on MCF7 (Homo sapiens, MCF7) it was more than 10000 nM.
Take `C/C1=C\[C@H](C)C[C@H](C)OC(=O)C[C@H](c2ccc(O)cc2)NC(=O)[C@@H](Cc2c(Br)[nH]c3ccccc23)N(C)C(=O)[C@H](CO)NC(=O)[C@@H](C)C1` [JASPAMIDE E]: the outcome in the assay with HeLa was inactive. Further, the GI50 with HOP-62 was 140 nM; in the assay on HCT-116 (Homo sapiens, HCT-116) it was 140 nM; in the assay with HCT-15, 970 nM; with SF-539, 170 nM; in the assay with M14, 78 nM; in the assay on OVCAR-3, 530 nM. Also, the GI50 was determined as 180 nM in the assay with 786-0; 180 nM in the assay with MCF7 (Homo sapiens, MCF7); 22 nM in [1].
As to `C/C1=C\[C@H](C)C[C@H](C)OC(=O)C[C@H](c2ccc(O)cc2)NC(=O)[C@@H](Cc2c(Br)[nH]c3ccccc23)N(C)C(=O)[C@H](C)NC(=O)CC1`, the result with HeLa was Active.
Turning to `COC1(C[C@@H]2C(=O)N[C@@H](c3ccc(O)cc3)CC(=O)O[C@@H](C)C[C@@H](C)/C=C(\C)C[C@H](C)C(=O)N[C@@H](C)C(=O)N2C)OC(=O)Nc2ccccc21` (stereo in doubt; 5) [JASPLAKINOLIDEP], the GI50 in the assay on HCT-116 (Homo sapiens, HCT-116) was 350 nM; with MCF7 it was 4900 nM.
